Pemphigus Ab inh = inhibitors of pemphigus antibody binding to human desmoglein-3 | hit rate 0.48% among 310,000 | P32926 | binding (percent of control), % at 10 µM | DSG3-coupled beads, scFv-anti-DSG3-GFP binding, flow cytometry; active compounds read low;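 active = binding more than 3 SD below its plate's average and above zero; inconclusive = below that plate limit but binding exactly zero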;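 also: hits lower antibody fragment binding to DSG3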
Myeloid diff 2 = promotes myeloid progenitor differentiation; hit rate 1% among 360,000; calls only at 10 µM; ER-HoxA9 myeloid progenitors, lysozyme-GFP differentiation, flow cytometry;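 active = normalized GFP-positive differentiation at or above the plate's own cutoff, the solvent-only control mean plus 3 SD; inconclusive = no clear call, values can overlap the other calls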;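 also: cells exposed to compound for four days before flow analysis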
HNF4A DNA FP = change in binding of human HNF4 alpha to DNA; P41235; HNF4a-FITC DNA binding, fluorescence polarization, 1 h; activity change, % at 10 µM; hit rate 0.3% among 360,000; in the data active = activity change above about 30%, passing the limit was not always enough
Target sequence (P41235 whole entry, looked up): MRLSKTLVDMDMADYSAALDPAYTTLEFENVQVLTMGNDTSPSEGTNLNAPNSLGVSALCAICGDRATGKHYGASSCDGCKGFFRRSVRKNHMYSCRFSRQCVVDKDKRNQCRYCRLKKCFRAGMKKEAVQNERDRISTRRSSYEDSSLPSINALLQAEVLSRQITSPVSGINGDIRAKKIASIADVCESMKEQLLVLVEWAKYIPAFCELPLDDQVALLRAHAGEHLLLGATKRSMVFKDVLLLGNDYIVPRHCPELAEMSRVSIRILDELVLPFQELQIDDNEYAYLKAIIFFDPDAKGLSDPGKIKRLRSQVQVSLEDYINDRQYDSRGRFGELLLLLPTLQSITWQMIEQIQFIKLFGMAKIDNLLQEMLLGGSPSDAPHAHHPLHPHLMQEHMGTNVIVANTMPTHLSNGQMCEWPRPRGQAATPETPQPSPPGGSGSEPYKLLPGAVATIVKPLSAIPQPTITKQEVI
SENP1 inh = inhibitors of human SENP1 SUMO protease catalytic domain; AID 624204; Q9P0U3; hit rate 0.21% among 360,000; inhibition, % at 10 µM; recombinant SENP1 catalytic domain, CyPet-SUMO1-YPet FRET cleavage;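 active = inhibition at least 30% at 10 µM, raw YFP signal under a set limit, fluorescence ratio 0.5 to 1.5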;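 also: 0% = enzyme with DMSO and 100% = no enzyme wells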
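Test system: hSENP1 catalytic domain, recombinant; Amount: 20 pM final SENP1 enzyme; Medium: Tris pH 8 buffer plus EDTA, NaCl, BME, BSA, NP40, catalase; Schedule: 50 min enzyme reaction, room temperature, light-protected; Technique: FRET fluorescence in CFP and YFP emission channels; Controls: no-enzyme wells low, DMSO-plus-enzyme wells high control.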
H9c2 protect = myocardial damage modulation in H9c2 cells; protection from H2O2 cell death, % at 20 µM; AID 588492; hit rate 0.63% among 360,000; H9c2 cardiomyocytes, H2O2 injury protection, ATPLite, 2 h;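 active = compounds giving at least 50% protection of heart cells from peroxide-induced death in the single-dose screen, raw or plate-pattern-corrected value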;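 also: 0% = DMSO wells with peroxide and 100% = DMSO wells without peroxide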
Exocytosis inh = blocks lytic granule exocytosis; AID 651702; hit rate 0.66% among 360,000; TALL-104 LAMP-1 surface exposure, flow cytometry; cells stimulated with thapsigargin and PMA; inhibition, % at 10 µM;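 active = inhibition above about 55%, limit read from the data; inconclusive = no clear call, values can overlap the other calls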
Numbers without * were called inactive; i = inactive; ? = inconclusive; . = no result shown; + = active, no number. Shown are actives, neighbours in structure and some others; about 3% of the full set was active somewhere.

SMILES	Pemphigus Ab inh	Myeloid diff 2	HNF4A DNA FP	SENP1 inh	H9c2 protect	Exocytosis inh
CCOC(=O)CC1(NC(=O)c2cc(COc3cccc(OC)c3)on2)CCCCC1	81.3*	i	1.3	2.3	-13.0	-0.8
Cn1c(=O)c2[nH]c(CCc3ccncc3)nc2n(C)c1=O	88.5	i	0.1	-148.4	14.1	14.3
Cc1ccc(-n2c(O)c(/C=N/NC(=O)C3COc4ccccc4O3)c3ccccc3c2=O)cc1 (centres undefined)	126.2	i	4.6	-24.6	39.3	2.5
O=C(c1ccccc1)C(CCC(CN1CCOCC1)C(=O)c1ccccc1)CN1CCOCC1 (centres undefined)	108.4	i	-1.1	1.0	-18.9	76.5*
Cc1[nH]n2c(=O)cc(C(C)C)nc2c1-c1ccccc1	98.6	i	3.3	3.0	17.0	0.4
Cc1cc(N(C)/N=C/c2ccccc2O)nc(-c2ccccc2O)n1	105.5	i	3.7	0.8	50.2*	11.4
O=C(Cn1[nH]c(=O)c2ccccc2c1=O)OCC(=O)N1CCc2ccccc2C1	.	i	-0.6	0.2	90.0*	5.0
COC(=O)c1ccc2c(c1)SC1=C(CCCC1=O)N2	99.7	i	-5.4	42.8*	-10.5	-0.7
CN(C)S(=O)(=O)c1cccc(NC(=O)COC(=O)c2ccc([N+](=O)[O-])o2)c1	95.7	i	-0.5	-1.2	101.7*	-3.2
Cc1ccccc1NC(=O)N1CCN(c2ncccn2)CC1	105.7	i	1.9	0.8	-0.4	0.9
CSc1nnc(C)c(/C=C/Nc2ccc(F)cc2F)n1	102.2	i	0.4	-26.2	-1.2	1.5
O=C(O)/C=C\C(=O)Nc1ccccc1C(=O)N1CCC(O)(c2ccc(Cl)cc2)CC1	110.0	i	-2.3	1.1	-2.5	-33.3
O=C(CSc1ccc2nnc(-c3ccc(F)cc3)n2n1)N1CCCc2ccccc21	.	i	0.4	2.2	80.3*	8.8
C=CCN1C(=O)C(Cc2ccc(F)cc2)S/C1=N/N=C/c1cccs1 (centres undefined)	102.6	i	0.5	3.6	5.7	-5.9
Cc1c(C(=O)O)sc2nc(-c3cccs3)cc(C(F)(F)F)c12	100.6	i	-0.2	0.2	1.8	9.1
COc1ccc(-c2nc3c(c(SCC(=O)N4CCOCC4)n2)Cc2c(CO)cnc(C)c2O3)cc1	95.6	i	1.6	-2.7	76.9*	8.7
CCN1C(=O)/C(=C/C2=Cc3ccccc3OC2C)SC1=S (centres undefined)	95.0	i	90.7*	-37.5	-4.3	5.6
NNc1nc2c(-c3cccc(C(F)(F)F)c3)nnn2c2ccccc12	106.1	+	36.1*	-27.3	-0.5	34.2
CCCNC(=O)COC(=O)c1ccc(OCC(=O)Nc2ccccc2OC)c(OC)c1	97.2	i	1.1	0.5	1.7	1.7
Clc1nssc1=Nc1ccc(Br)cc1	.	i	-1.3	0.8	-36.8	59.0*
Oc1c(N=Nc2ccccn2)ccc2ccccc12	77.8	i	9.3	13.5	-7.6	102.2*
CC(Sc1nncs1)C(=O)Nc1ccc2c(c1)OCO2 (centres undefined)	108.5	i	-1.7	-1.4	-0.9	-3.6
CC1CCN(C(=O)C2CCC(C)(C(=O)O)C2(C)C)CC1 (centres undefined)	110.4	i	-6.6	1.3	1.0	-9.5
O=C(O)c1cccc2c1-c1ccc(Cl)cc1C2=O	94.8	i	0.0	1.0	-5.2	-0.6
CCN(CC)CCNC(=O)CCc1n[nH]c(=O)c2ccccc12	91.7	i	2.2	-0.5	81.3*	-1.8
O=C(CSc1nnc(-c2ccccc2)n1Cc1ccccc1)NNC(=O)c1ccccc1O	105.4	i	-4.7	-0.5	59.2*	2.1
O=C(NCCc1ccc(Cl)cc1)Nc1ccc(F)cc1	83.3	i	-2.4	-0.7	-3.3	1.0
COc1ccc(C(=O)Nc2cccc3cccnc23)cc1OC	98.9	i	4.1	1.5	25.0	4.6
CCN1CCN(c2ccc(S(=O)(=O)N3CCCCC3)cc2NC(=O)CCNC(C)=O)CC1	97.9	i	1.9	1.7	4.8	-2.2

From PubChem
